# hERG protect: hERG rescue from dofetilide block, primary screen, cell-based, CHO-hERG, FluxOR thallium flux, dofetilide IC70. activation (rescue from dofetilide block), less the hit threshold, % at 10 µM. AID 1511, 2009. actives 0.51% (n = 310,000). dofetilide IC70 present. Voltage-gated inwardly rectifying potassium channel KCNH2 (Homo sapiens), Q12809;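 active = activation above the mean of controls blocked by dofetilide plus 5 SD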;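 note: thallium influx through hERG after potassium depolarization seen as dye fluorescence rise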
# KCNQ1 block: inhibitors of human KCNQ1 channel, primary screen, cell-based, thallium flux, high-throughput. Potassium voltage-gated channel subfamily KQT member 1 (Homo sapiens), P51787. CHO-K1 KCNQ1, FluxOR thallium flux fluorescence; hits give high values. B-score at 10 µM. actives 1.3% (n = 310,000);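 active = compounds whose thallium flux B-score, printed positive for inhibition, exceeds three library SD while starting fluorescence stays within three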;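 note: channel opened by potassium depolarization with thallium stimulus after 20 min compound exposure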
# Target sequence (P51787 whole entry, looked up): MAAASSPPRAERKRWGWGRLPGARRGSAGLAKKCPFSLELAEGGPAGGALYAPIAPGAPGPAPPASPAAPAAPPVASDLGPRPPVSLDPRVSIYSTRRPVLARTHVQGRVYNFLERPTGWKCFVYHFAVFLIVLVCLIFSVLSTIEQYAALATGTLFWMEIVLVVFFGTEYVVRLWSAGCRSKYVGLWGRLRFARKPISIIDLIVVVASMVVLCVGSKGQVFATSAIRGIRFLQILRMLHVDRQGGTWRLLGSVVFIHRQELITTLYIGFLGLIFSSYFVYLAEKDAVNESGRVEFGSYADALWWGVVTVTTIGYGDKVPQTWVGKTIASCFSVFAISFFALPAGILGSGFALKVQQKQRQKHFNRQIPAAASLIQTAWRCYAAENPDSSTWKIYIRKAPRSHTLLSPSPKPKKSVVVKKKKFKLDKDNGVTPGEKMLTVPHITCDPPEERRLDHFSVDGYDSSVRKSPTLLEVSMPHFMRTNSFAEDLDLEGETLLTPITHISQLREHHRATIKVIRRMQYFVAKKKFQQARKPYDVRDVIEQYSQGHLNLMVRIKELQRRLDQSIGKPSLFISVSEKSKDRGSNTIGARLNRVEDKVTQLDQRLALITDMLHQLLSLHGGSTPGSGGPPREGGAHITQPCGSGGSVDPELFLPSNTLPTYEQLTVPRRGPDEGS
# KCNK9 inh: KCNK9 potassium channel inhibitors, primary screen, HEK293 cells, thallium flux; B-score at 10 µM; FluxOR thallium flux fluorescence; hits give low values; Potassium channel subfamily K member 9 (Homo sapiens), Q9NPC2; actives 1.2% (n = 310,000);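 active = ratio B-score over 3 SD below the library mean, with starting fluorescence within 5 SD of its mean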;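 note: negative B-score means less thallium flux so channel inhibition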
# KCC2 mod: KCC2 cotransporter modulators, thallium flux, primary screen, cell-based, HEK293 KCC2, FluoZin-2 fluorescence, MLSMR; B-score of Tl+ flux slope (higher = more flux/activation; lower = inhibition) at 10 µM; actives 2.2% (n = 190,000); Solute carrier family 12 member 5 (Homo sapiens), Q9H2X9; KCC2 cells, thallium flux FluoZin-2 fluorescence; AID 1456, 2008;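 active = thallium flux slope and its plate-corrected score both differing from the plate sample mean at a set confidence after two filtering rounds, in either direction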;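 note: slope of fluorescence scaled to starting intensity during 10 to 20 s after thallium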
# KCNK3 inh: human KCNK3 channel inhibitors, primary screen, CHO cells, FluxOR thallium flux, B-score; Potassium channel subfamily K member 3 (Homo sapiens), O14649; FluxOR fluorescence; hits give low values; B-score at 10 µM; actives 0.84% (n = 340,000);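 active = B-score under library mean minus 4 SD, starting fluorescence ratio at most library mean plus 5 SD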;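 note: more negative B-score means stronger inhibition of thallium flux through KCNK3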
# KCNQ1 pot: potentiators or activators of KCNQ1 channel, primary screen, cell-based, thallium flux, high-throughput. Potassium voltage-gated channel subfamily KQT member 1 (Homo sapiens), P51787. CHO-K1 KCNQ1, thallium flux FluxOR fluorescence; hits give high values. actives 0.35% (n = 310,000). B-score at 10 µM. AID 2648, 2010;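 active = fluorescence ratio B-score, a plate-corrected score, at least three library SD, with initial intensity B-score within 5 SD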
#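 Assay system: stable KCNQ1 CHO-K1 line; medium: assay buffer, equal DMSO in all wells; timing: 90 min dye loading and 20 min compound exposure, both at room temperature; technique: kinetic FluxOR thallium fluorescence, 10-s 1-Hz baseline, 110-s post-stimulus read; read-out basis: B score of baseline-normalized fluorescence ratio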
# KCNK3 confirm: retest of human KCNK3 channel inhibitors, confirmation, CHO cells, FluxOR thallium flux, triplicate. shares compounds with KCNK3 inh. FluxOR fluorescence; 0% buffer, 100% carvedilol maximal block. ratio percent of control, % at 10 µM. actives 99% (n = 2,400). AID 651638, 2012;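 active = ratio percent of control, averaged over triplicates, above buffer control mean plus 5 SD, cut at about 64% in these data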;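 note: ratio is the fluorescence rise from min to max over baseline after thallium stimulus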
# KCNK3 noninduced: thallium flux inhibition in non-induced cells, primary screen, counter-screen for KCNK3 inhibitor project, cell-based, non-induced KCNK3 line, FluxOR thallium, triplicate; shares compounds with KCNK3 inh; non-induced KCNK3 parental cells; hits give low values; thallium flux ratio (lower = more inhibition) at 10 µM; actives 40% (n = 2,400);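 active = thallium flux ratio, averaged over three wells, more than 5 SD below the buffer control mean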;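 note: host cells are CHO cells without KCNK3 induction; ratio is peak minus trough fluorescence over baseline then normalized to buffer controls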
# Starred values were filed as active, the others as inactive; i = inactive; · = not tested or not shown. Most compounds without a hit are left out; they make up all but 4.1% or so of the library.
SMILES,hERG protect,KCNQ1 block,KCNK9 inh,KCC2 mod,KCNK3 inh,KCNQ1 pot,KCNK3 confirm,KCNK3 noninduced
O=C(O)C(Cc1ccccc1)N1C(=O)/C(=C/c2cccs2)SC1=S (stereo not drawn),·,·,·,-1.4,i,·,·,·
CSc1ccc(CN(C)C(=O)COc2ccc(C(=O)c3ccccc3)cc2)cc1,-7,i,i,·,-9.4*,i,101*,i
CC(=O)Oc1cccc(N2C(=O)C3C(C2=O)C2C=CC3C23CC3)c1 (stereo not drawn),-13,i,i,-0.52,i,i,·,·
O=C(Nc1ccc2c(c1)Cc1ccccc1-2)c1ccc(Br)o1,-7,i,i,-1.1,-10*,i,86*,i
O=C(CN1C(=O)C2CCCCC2C1=O)Nc1ccc(OC(F)F)c(Cl)c1 (stereo not drawn),·,·,·,·,i,·,·,·
O=C(COC(=O)c1cc(S(=O)(=O)N2CCc3ccccc3C2)ccc1Cl)NCc1ccco1,-6,i,i,·,-9.4*,i,97*,i
COc1ccc(N2CCN(Cc3nc4scc(-c5cccs5)c4c(=O)[nH]3)CC2)cc1,-2,i,i,-0.43,i,i,·,·
O=C(Nc1ccc(Cl)cc1)c1cc(Br)ccc1OCC(=O)N1CCOCC1,-3,i,i,·,-10*,i,112*,i
COC(=O)c1c(C)oc(C)c1S(=O)(=O)NCc1cccs1,-8,i,i,0.021,i,i,·,·
COc1ccc(C(=O)Nc2cccc(/C(C)=N/NC(=O)c3ccc([N+](=O)[O-])c(C)c3)c2)cc1OC,-8,i,i,0.08,i,i,·,·
O=C(N/N=C/c1ccc[nH]1)c1ccccc1O,-17,i,i,0.87,-9*,i,81*,i
Cc1ccc(NS(=O)(=O)c2cc(NC(=O)c3ccc4c(c3)NC(=O)CS4)ccc2Cl)c(C)c1,-4,i,i,-1.1,i,i,·,·
Cc1ccc(-c2cc(C(=O)Nc3ccncc3)c3ccccc3n2)cc1,-7,i,i,·,i,i,·,·
CC(C)n1c(SCC(=O)N2c3ccccc3Sc3ccccc32)nc2c1c(=O)n(C)c(=O)n2C,-8,i,i,·,-11*,i,98*,i
Cc1ccc(SCCNC(=O)/C=C/c2ccccc2Cl)cc1,-13,i,i,·,-14*,i,123*,0.13*
COc1ccccc1N(C)S(=O)(=O)c1ccc(C(=O)Nc2cccc(Br)c2)cc1,·,·,·,·,-12*,·,125*,i
O=C(O)c1ccc2c3n(nc2c1)-c1ccc(Cl)cc1CO3,0,i,i,·,·,i,·,·
CC(C)CCNCC(O)CON=C1c2ccccc2-c2ccccc21 (stereo not drawn),-22,i,i,1.6,-8.8*,i,104*,i
CCOC(=O)/C(=N\Nc1ccccc1Cl)N1CCN(C)CC1,-6,i,i,-0.22,i,i,·,·
CCOc1ccc(NC(=O)CN(C)C(=O)CN2C(=O)C3CCCCC3C2=O)cc1OCC (stereo not drawn),·,·,·,·,i,·,·,·
COc1nc(-c2ccccc2)ccc1-c1noc(-c2ccccc2)n1,-5,i,i,-0.078,-12*,i,99*,i
Cc1cccc(NC(=O)CSc2nc3ccccc3nc2N2CCCC2)c1,-10,i,i,·,i,i,·,·
COc1ccc2c(c1)c(CC(=O)NCc1cc([N+](=O)[O-])ccc1O)c(C)n2C(=O)c1ccc(Cl)cc1,-23,11*,i,·,-13*,i,135*,0.11*
CCOC(=O)C(=O)/C(=C\N(C)C)c1onc(-c2c(Cl)cccc2Cl)c1C(=O)OC,-7,i,i,·,i,i,·,·
O=C(Nc1cccc(NC(=O)c2cccnc2Cl)c1)c1ccco1,-8,i,i,-2,i,i,·,·
SMILES,hERG protect,KCNQ1 block,KCNK9 inh,KCC2 mod,KCNK3 inh,KCNQ1 pot,KCNK3 confirm,KCNK3 noninduced
O=C(COC(=O)c1cc(Br)ccc1O)Nc1cc(S(=O)(=O)N2CCCC2)ccc1Cl,-21,i,-6.6*,0.59,-9.5*,i,96*,i
O=C(Nc1ccccc1)N(CCN1CCOCC1)Cc1cccc(Cl)c1,-6,i,i,0.97,-12*,i,94*,i
O=C(O)Cn1nnnc1SCC(=O)Nc1ccc(F)cc1F,-9,i,i,·,i,i,·,·
O=C(c1ccccc1)c1ccc(Sc2ccc([N+](=O)[O-])cc2)cc1,-20,i,i,0.11,-8.8*,i,115*,0.15*
CCNC(=S)Nc1ccc(Oc2ccccc2)cc1,-8,i,i,·,i,i,·,·
Cc1ccc(NC(=O)C(C)Sc2nnc3ccccn23)cc1 (stereo not drawn),·,·,·,·,i,·,·,·
CCOC(=O)c1cc2ccc3ccccc3c2s1,-2,i,i,-0.47,-9.8*,i,99*,i
CS(=O)(=O)N(CC(=O)N1CCCC1)c1ccccc1F,1,i,i,·,i,i,·,·
OCCN1CCN(c2ncnc3c2c(-c2ccccc2)cn3-c2ccc(F)cc2)CC1,-10,i,i,-0.61,i,i,·,·
CCOCCc1nnc(NC(=O)c2cccc(F)c2)s1,-2,i,i,-1,i,i,·,·
O=C(NNC(=S)NCc1ccccc1)c1ccccc1OC(F)F,-7,i,i,-0.57,i,i,·,·
Clc1cccc(-c2nc(NCCN3CCOCC3)c3ccccc3n2)c1,-14,i,i,0.94,i,i,·,·
O=C(N/N=C/c1cn(-c2ccccc2)nc1-c1cccnc1)c1ccccc1,-14,i,i,-1,-9.5*,i,98*,i
Cc1onc(-c2ccc3c(c2)OCO3)c1-c1ccc2[nH]ccc2c1,-21,i,i,·,-9.5*,i,95*,i

# Source: PubChem (several laboratories)
